From paper PMC4289021 (Nature, 2014)
Residue numbers refer to the chain shown, from its start.

Legend:
RNF146 WWE domain = details: cited from earlier work
RNF146(RING-WWE) K61D = assay: E2~Ub/lysine reactivity assay, K61D mutant; type: biochemical, mouse; details: 8 μM E3, 25 μM iso-ADPr
Method in brief: (§1)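 Mouse RNF146(RING-WWE) (residues 30–183), made from a GST-tagged construct with TEV cleavage, or His6-T7-tagged full-length RNF146. UbcH5~Ub was charged by wheat E1 (1.5 μM) with 100 μM E2, 200 μM K0 Ub, 2.5 mM MgCl2 and 2 mM ATP in PBS at 37 °C for 30 min, then SEC-purified. Final: 25 μM E2, 4 or 8 μM E3, ± iso-ADPr. Started with 40 mM L-lysine at 35 °C; sampled 1–15 min; non-reducing SDS-PAGE, Coomassie/Oriole stain.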

K61D RNF146(RING-WWE) = molecular target: T1, K61D RNF146(RING-WWE) (Mus musculus, UniProt Q9CZW6, K63D); assay: ITC, iso-ADPr binding to K61D RNF146; details: 25 °C, K61D mutant
T1 sequence (Q9CZW6 32-185 K63D): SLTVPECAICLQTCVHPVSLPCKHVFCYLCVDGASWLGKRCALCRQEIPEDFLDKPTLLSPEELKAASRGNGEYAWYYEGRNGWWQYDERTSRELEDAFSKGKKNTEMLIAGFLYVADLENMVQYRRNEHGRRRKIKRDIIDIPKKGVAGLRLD
Method in brief: (§2)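 Calorimetry at 25 °C on untagged mouse RNF146(RING-WWE), wild type or site-directed mutants. Protein and iso-ADPr were exchanged by Superdex 75 SEC into 20 mM HEPES pH 7.5, 150 mM NaCl, 1 mM DTT. Cell held ~15–20 μM protein. Ligand ~500 μM in the same buffer. Both were degassed. Injections of 5 μL every 5 min, 25–40 total. Kd came from a one-site model fit.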

[1] = molecular target: T2, RNF146(RING-WWE) (residues 30–183) (Mus musculus, UniProt Q9CZW6); assay: ITC, iso-ADPr binding to WT RNF146
T2 sequence (Q9CZW6 32-185): T1 sequence (Q9CZW6 32-185 K63D) with D32K

[2] = tested on: full-length RNF146 or RNF146(RING-WWE); assay: E2~Ub/lysine reactivity assay with UbcH5; type: biochemical, human
Method in brief: as §1

K61A RNF146(RING-WWE) = molecular target: T3, K61A RNF146(RING-WWE) (Mus musculus, UniProt Q9CZW6, K63A); assay: ITC, iso-ADPr binding to K61A RNF146; details: 25 °C, K61A mutant
T3 sequence (Q9CZW6 32-185 K63A): T1 sequence (Q9CZW6 32-185 K63D) with D32A
Method in brief: as §2

RNF146 WWE domain alone = details: previously published; cited from earlier work

Structure (SMILES)	binding to WWE domain (RNF146 WWE domain)	activation of E2~Ub/lysine reactivity (RNF146(RING-WWE) K61D)	Kd (K61D RNF146(RING-WWE))	Kd ([1]; ITC, 25 °C, one-site model)	binding to RNF146(RING-WWE) relative to the WWE domain alone ([1]; ratio of Kd 39 nM vs 372 nM)	iso-ADPr concentration up to which the rate of E2~Ub/lysine reactivity increases ([2]; 3 min after lysine addition, 1.2 equiv.)	activation of Ub transfer from UbcH5~Ub to lysine ([2]; ligand added to full-length RNF146 or RING-WWE fragment, not RING-only construct)	Kd (K61A RNF146(RING-WWE))	Kd (RNF146 WWE domain alone)
Nc1ncnc2c1ncn2[C@@H]1O[C@H](COP(=O)(O)OP(=O)(O)OC[C@H]2OC(O)[C@H](O)[C@@H]2O)[C@@H](O)[C@H]1O (stereo partly drawn) [ADPr, ADP-ribose]	does not bind								
Nc1ncnc2c1ncn2[C@@H]1O[C@H](COP(=O)(O)O)[C@@H](O)[C@H]1O[C@@H]1O[C@H](COP(=O)(O)O)[C@@H](O)[C@H]1O [iso-ADPr]		not activated	457 nM	39 nM	ten times tighter	5 µM	robust activation	214 nM	372 nM
